The record followed here is article PMC3149718 (Molecular and cellular biochemistry, 2011).

The target in test [1] is T1, Cy3-labeled CPTI WT 89-residue peptide (Rattus norvegicus, UniProt P32198).
T1 sequence (P32198 381-469): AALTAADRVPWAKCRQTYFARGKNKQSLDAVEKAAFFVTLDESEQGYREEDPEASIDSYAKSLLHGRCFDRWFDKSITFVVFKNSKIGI
Kind of test: FRET between Cy3-labeled CPTI peptide and Cy5-labeled LCFA-CoA binding proteins. The conditions noted are these: Cy5-labeled acceptor protein; for Sensitized Emission R (intermolecular distance): donor Cy3-CPTI WT.

The target in test [2] is T2, wild-type CPTI in mitochondria from yeast (Rattus norvegicus, UniProt P32198).
T2 sequence (P32198 1-773): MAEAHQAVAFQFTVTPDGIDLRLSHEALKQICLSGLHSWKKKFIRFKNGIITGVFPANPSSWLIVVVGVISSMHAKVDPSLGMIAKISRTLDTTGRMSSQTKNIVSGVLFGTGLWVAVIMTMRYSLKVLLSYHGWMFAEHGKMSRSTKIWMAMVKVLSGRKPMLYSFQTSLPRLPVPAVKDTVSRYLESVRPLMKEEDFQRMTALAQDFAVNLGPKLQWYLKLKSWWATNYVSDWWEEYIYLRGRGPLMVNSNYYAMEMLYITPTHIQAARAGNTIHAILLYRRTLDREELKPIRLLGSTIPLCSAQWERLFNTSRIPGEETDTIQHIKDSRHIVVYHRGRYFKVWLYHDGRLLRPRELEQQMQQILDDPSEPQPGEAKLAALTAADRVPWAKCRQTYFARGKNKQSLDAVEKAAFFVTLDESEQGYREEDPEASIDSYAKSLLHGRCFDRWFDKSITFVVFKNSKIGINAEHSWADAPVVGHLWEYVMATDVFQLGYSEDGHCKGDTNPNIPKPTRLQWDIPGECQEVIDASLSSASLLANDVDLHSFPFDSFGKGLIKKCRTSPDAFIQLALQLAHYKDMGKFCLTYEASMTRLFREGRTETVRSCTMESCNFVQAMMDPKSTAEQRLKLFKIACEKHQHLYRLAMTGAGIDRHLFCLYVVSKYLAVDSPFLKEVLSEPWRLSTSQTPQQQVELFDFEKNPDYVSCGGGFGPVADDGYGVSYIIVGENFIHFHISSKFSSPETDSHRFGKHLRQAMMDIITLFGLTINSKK
The test is described as follows: CPTI activity assay. In kind it is biochemical. In a few lines: (§1)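 Mitochondria isolated from yeast strains expressing wild-type or mutant CPTI were assayed by forward exchange with L-[methyl-3H]carnitine at a fixed 1.0 mM carnitine, using 150 µg mitochondrial protein. […] Incubation was 5 min at 30°C and was stopped with 6% perchloric acid. Values are mean ± SE.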

For test [3], the target named is T3, W391A mutant CPTI in mitochondria from yeast (Rattus norvegicus, UniProt P32198, W391A).
T3 sequence (P32198 1-773 W391A): T2 sequence (P32198 1-773) with W391A
Kind of test: CPTI activity assay. The class given is biochemical. The method in brief:
as §1

In test [4] the target is T4, W452A mutant CPTI in mitochondria from yeast (Rattus norvegicus, UniProt P32198, W452A).
T4 sequence (P32198 1-773 W452A): T2 sequence (P32198 1-773) with W452A
The test is described as follows: CPTI activity assay. In kind it is biochemical. In a few lines: as §1

In test [5] the target is T5, Cy3-labeled W391A 89-residue CPTI peptide (Rattus norvegicus, UniProt P32198, W391A).
T5 sequence (P32198 381-469 W391A): T1 sequence (P32198 381-469) with W11A
Kind of test: FRET between Cy3-labeled CPTI peptide and Cy5-labeled LCFA-CoA binding proteins. Particulars: donor Cy3-W391A, Cy5-labeled acceptor protein.

The target in test [6] is T6, Cy3-labeled W452A 89-residue CPTI peptide (Rattus norvegicus, UniProt P32198, W452A).
T6 sequence (P32198 381-469 W452A): T1 sequence (P32198 381-469) with W72A
Described as above. The conditions noted are these: donor Cy3-W452A, Cy5-labeled acceptor protein.

Setting [7] is: donor protein 15uM, palmitoyl-CoA to protein molar ratio 7.41.
Where [8] appears, read: donor protein 30uM, palmitoyl-CoA to protein molar ratio 3.70.
Where [9] appears, read: donor protein 60uM, palmitoyl-CoA to protein molar ratio 1.85.

Changes are numbered by the printed parent chain.

Turning to “CytoC: Cytochrome C purchased from Sigma Aldrich, used as control protein [reference compound]”, the “Sensitized Emission Kd” value in test [1] (donor Cy3-CPTI WT 30 nM, PBS 24°C) is reported as “no FRET or binding was observed”.

B1: SCP-2: Human recombinant sterol carrier protein-2 (protein, UniProt P22307 1-547, looked up)
Sterol carrier protein 2: MSSSPWEPATLRRVFVVGVGMTKFVKPGAENSRDYPDLAEEAGKKALADAQIPYSAVDQACVGYVFGDSTCGQRAIYHSLGMTGIPIINVNNNCATGSTALFMARQLIQGGVAECVLALGFEKMSKGSLGIKFSDRTIPTDKHVDLLINKYGLSAHPVAPQMFGYAGKEHMEKYGTKIEHFAKIGWKNHKHSVNNPYSQFQDEYSLDEVMASKEVFDFLTILQCCPTSDGAAAAILASEAFVQKYGLQSKAVEILAQEMMTDLPSSFEEKSIIKMVGFDMSKEAARKCYEKSGLTPNDIDVIELHDCFSTNELLTYEALGLCPEGQGATLVDRGDNTYGGKWVINPSGGLISKGHPLGATGLAQCAELCWQLRGEAGKRQVPGAKVALQHNLGIGGAVVVTLYKMGFPEAASSFRTHQIEAVPTSSASDGFKANLVFKEIEKKLEEEGEQFVKKIGGIFAFKVKDGPGGKEATWVVDVKNGKGSVLPNSDKKADCTITMADSDFLALMTGKMNPQSAFFQGKLKITGNMGLAMKLQNLQLQPGNAKL
modifications: Cy5 label
On to B1, for which the “CPTI activity, WT” value in test [2] (setting [7]) amounted to 31.7 ± 1.1 nmol/min/mg; in test [2] (setting [8]), 26.1 ± 1.1 nmol/min/mg; in test [2] (setting [9]) it was 16.5 ± 0.1 nmol/min/mg. Also, the “CPTI activity, W391A” value in test [3] (setting [7]) is 4.7 ± 0.1 nmol/min/mg; in test [3] (setting [8]), 5.7 ± 0.2 nmol/min/mg; in test [3] (setting [9]), 4.5 ± 0.1 nmol/min/mg. Also, the “CPTI activity, W452A” value turned out to be 0.8 ± 0.2 nmol/min/mg in test [4] (setting [7]), 1.2 ± 0.2 nmol/min/mg in test [4] (setting [8]) and 0.9 ± 0.2 nmol/min/mg in test [4] (setting [9]).

B2: ACBP: Mouse recombinant acyl CoA binding protein (protein)
chain: MSQAEFDKAAEEVKRLKTQPTDEEMLFIYSHFKQATVGDVNTDRPGLLDLKGKAKWDSWNKLKGTSKESAMKTYVEKVDELKKKYGI
modifications: Cy5 dye, approximately 1 dye per protein molecule (in the FRET assay only; unlabelled in circular dichroism)
As to B2, the “Sensitized Emission R (intermolecular distance)” value is listed as 56 ± 1 Å in test [1], 65 ± 1 Å in test [5] and 65.8 ± 0.2 Å in test [6]. Further, the “CPTI activity, WT” value stood at 31.8 ± 2.1 nmol/min/mg in test [2] (setting [7]), 27.6 ± 2.4 nmol/min/mg in test [2] (setting [8]) and 13.2 ± 0.1 nmol/min/mg in test [2] (setting [9]). Besides, the “CPTI activity, W391A” value came out at 3.3 ± 0.1 nmol/min/mg in test [3] (setting [7]), 4.5 ± 0.9 nmol/min/mg in test [3] (setting [8]) and 5.7 ± 0.1 nmol/min/mg in test [3] (setting [9]). Besides, the “CPTI activity, W452A” value was determined as 0.7 ± 0.2 nmol/min/mg in test [4] (setting [7]), 0.8 ± 0.2 nmol/min/mg in test [4] (setting [8]) and 1.3 ± 0.1 nmol/min/mg in test [4] (setting [9]).

B3: L-FABP: Mouse recombinant liver fatty acid binding protein, delipidated (protein)
chain: MNFSGKYQLQSQENFEPFMKAIGLPEDLIQKGKDIKGVSEIVHEGKKIKLTITYGPKVVRNEFTLGEECELETMTGEKVKAVVKLEGDNKMVTTFKGIKSVTELNGDTITNTMTLGDIVYKRVSKRI
modifications: Cy5 dye, approximately 1 dye per protein molecule (in the FRET assay only; unlabelled in circular dichroism)
As for B3, the “Sensitized Emission R (intermolecular distance)” value in test [1] turned out to be 56 ± 3 Å; in test [5], 50 ± 2 Å; in test [6], 82 ± 1 Å. Also, the results for the “CPTI activity, WT” value in test [2] (setting [7]), in test [2] (setting [8]) and in test [2] (setting [9]) were 39.3 ± 2.5 nmol/min/mg, 37.6 ± 0.1 nmol/min/mg and 34.0 ± 0.1 nmol/min/mg, respectively. The “CPTI activity, W391A” value in test [3] (setting [7]) amounted to 4.2 ± 0.1 nmol/min/mg; in test [3] (setting [8]), 5.9 ± 0.1 nmol/min/mg; in test [3] (setting [9]), 7.4 ± 0.1 nmol/min/mg. Besides, the “CPTI activity, W452A” value turned out to be 0.9 ± 0.2 nmol/min/mg in test [4] (setting [7]), 1.1 ± 0.1 nmol/min/mg in test [4] (setting [8]) and 1.6 ± 0.1 nmol/min/mg in test [4] (setting [9]).
